Source: article PMC6624406 (British Journal of Clinical Pharmacology, 2019)

What was measured:
HIV‐1 = conditions: cited from earlier work
Safety and tolerability = type: in vivo, human; conditions: for Participants reporting at least 1 AE: n = 16
Method in brief: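 Phase I open-label two-part study in opioid-dependent, HIV-seronegative adults on stable once-daily opioid maintenance, 16 per part. Usual dose alone on day 1, then with test compound 600 mg ER BID on days 2–9, confined day -1 to day 10. Safety assessed by AE reports, vital signs (screening, days 1, 5, 10), ECG/physical exam (screening, day 1, day 10) and clinical labs (days 5, 9).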

[1] = type: in vivo; conditions: human, plasma, oral
[2] = human, in vivo; cited from earlier work
[3] = Part 1, while receiving MET with FTR
[4] = Part 2, while receiving BUP/NLX with FTR

## COc1cnc(-n2cnc(C)n2)c2c1c(C(=O)C(=O)N1CCN(C(=O)c3ccccc3)CC1)cn2COP(=O)(O)O [FTR, Fostemsavir]
HIV‐1; 8 days of functional FTR monotherapy, FTR 600 mg ER BID
  Decline in HIV‐1 RNA: 0.8 log10 copies/mL
HIV‐1; FTR with an optimized background therapy for 24 and 48 weeks
  Rate of HIV virological suppression: 54%
Safety and tolerability; FTR 600 mg ER BID coadministered with MET or BUP/NLX
  Tolerability: well tolerated
Safety and tolerability; [3]
  Participants reporting headache: 12.5%
  Participants reporting nausea: 12.5%
Safety and tolerability; Part 1, while receiving MET with FTR 600 mg ER BID
  Participants reporting at least 1 AE: 62.5%
Safety and tolerability; [4]
  Participants reporting headache: 6.3%
  Participants reporting nausea: 18.8%
Safety and tolerability; Part 2, while receiving BUP/NLX with FTR 600 mg ER BID
  Participants reporting at least 1 AE: 50.0%

## COc1cnc(-n2cnc(C)n2)c2[nH]cc(C(=O)C(=O)N3CCN(C(=O)c4ccccc4)CC3)c12 [TMR, temsavir]
[1]
  AUC: 9760 ng·h/mL
[1]; TMR C12, geometric mean (coefficient of variation [%]), FTR 600 mg ER BID coadministered with BUP/NLX
  concentration at 12 h: 468 ng/mL
[1]; TMR Cmax, geometric mean (coefficient of variation [%]), FTR 600 mg ER BID coadministered with BUP/NLX
  Cmax: 2050 ng/mL
[2]
  Accumulation: < 2 fold
